RGS4 block – human RGS4 inhibition; P49798; HEK293 M3R/RGS4 inducible, Fluo-4 calcium flux; hits give high values; triggered by carbachol at its EC20; B-score at 10 µM; 310,000 compounds, 0.45% hits; AID 463165;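 active = B-score, a plate-corrected calcium signal, over three deviations above library mean, with baseline fluorescence within five deviations of library mean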;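 also: RGS4 expression induced by doxycycline in cells with stable M3 receptor; B-score is computed from the integrated fluorescence ratio over baseline after carbachol; higher B-score means a larger calcium signal and so more RGS4 inhibition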
MrgX1 PAM – human MrgX1 positive allosteric modulation, primary screen; Q96LB2; MrgX1-HEK293, Fluo-4 calcium flux, FDSS; hits give high values; B-score at 10 µM; 310,000 compounds, 0.63% hits; AID 588675;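 active = plate-corrected calcium response at least 3 library SD above typical, normal starting fluorescence, not activating the receptor alone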;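 also: compound read alongside a low EC10 to EC30 dose of BAM8-22 agonist; peak minus trough fluorescence over baseline measured at the second addition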
Target sequence (Q96LB2 whole entry, looked up): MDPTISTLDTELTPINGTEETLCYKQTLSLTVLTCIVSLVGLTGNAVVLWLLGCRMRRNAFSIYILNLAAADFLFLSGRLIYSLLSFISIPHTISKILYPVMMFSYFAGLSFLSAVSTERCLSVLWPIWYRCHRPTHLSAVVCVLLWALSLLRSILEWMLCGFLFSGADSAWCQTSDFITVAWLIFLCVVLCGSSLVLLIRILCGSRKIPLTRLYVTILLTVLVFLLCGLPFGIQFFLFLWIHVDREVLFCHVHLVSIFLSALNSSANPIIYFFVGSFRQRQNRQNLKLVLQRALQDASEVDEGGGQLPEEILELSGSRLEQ
MrgX1 agonist – human MrgX1 receptor agonism, primary screen; MrgX1-HEK293 cells, Fluo-4 calcium fluorescence, agonist mode; hits give high values; Q96LB2; 310,000 compounds, 0.44% hits; B-score at 10 µM;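 active = calcium response B-score plate-corrected fluorescence ratio at least 3 library SD, with starting fluorescence B-score inside 5 SD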
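Material: MrgX1-expressing HEK293 cells; input: 15,000 cells per well; doses: test compound given as first of three sequential additions; schedule: overnight plating before 1 h dye loading; technique: Fluo-4 NW calcium-flux fluorescence, kinetic read; evaluation: baseline-normalised fluorescence change ratio, B-scored; control set: plate-wise positive and negative controls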
RGS4 pot – RGS4 potentiation or activation; HEK293 M3R/inducible RGS4, carbachol calcium flux Fluo4; hits give low values; B-score at 10 µM; 310,000 compounds, 0.92% hits;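 active = B-score of the integrated calcium signal more than 4 SD below the library mean, with starting fluorescence not abnormally high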;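 also: negative B-score means reduced calcium response which marks RGS4 activation or potentiation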
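Assay system: Inducible-RGS4 HEK293 cells carrying M3 receptor | Schedule: Compound preincubation 20 min at room temperature before agonist | Signal: Kinetic calcium fluorescence imaging with Fluo4-AM dye, 2 µM | Read-out basis: B score from integrated fluorescence ratio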
MrgX1 antagonist – antagonists of human MrgX1 receptor; MRGX1-HEK293 calcium flux, Fluo-4, BAM8-22 antagonism; hits give low values; Q96LB2; AID 588676; 310,000 compounds, 1.3% hits; B-score at 10 µM;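 active = calcium-response B-score plate-corrected more than 3 library SD below zero, starting fluorescence within 5 deviations, no agonist response on first addition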;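 also: peak minus trough fluorescence over baseline after final BAM8-22 challenge near maximal dose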
MrgX1 allo conf – human MrgX1 positive allosteric modulation, re-confirmation. AID 602413. shares compounds with MrgX1 PAM. MrgX1-HEK293, Fluo-4 calcium fluorescence, FDSS. 1,200 compounds, 13% hits. activation (ratio percentage), % at 10 µM;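 active = ratio at least 3 SD above the weak peptide control, stable starting fluorescence, no direct agonism earlier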;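 also: compound followed by low BAM8-22 agonist challenge near EC20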
HEK293 Ca flux – counter-screen for MrgX1 antagonists: effect in parental HEK293 cells; shares compounds with MrgX1 antagonist; Fluo-4 calcium fluorescence, FDSS; fluorescence ratio F(max-min)/F0 at 10 µM; 4,000 compounds, 2% hits; AID 624111;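 active = duplicate-averaged calcium fluorescence ratio at least three times the standard deviation of buffer wells, a nonspecific response in parental cells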
HEK293 Ca counter – activity in parental HEK293 cells without MrgX1; shares compounds with MrgX1 antagonist; parental HEK293 calcium flux, Fluo-4 fluorescence ratio; hits give high values; fluorescence ratio F(max-min)/F0 at 10 µM; 4,000 compounds, 0.4% hits; AID 624114;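 active = calcium fluorescence ratio, averaged over duplicates, at least 3 SD of the buffer-well ratio, meaning a nonspecific response in receptor-free cells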;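 also: untransfected parental HEK293 lacking MrgX1 used as counterscreen for MrgX1 allosteric activators; fluorescence change taken during the second addition on a kinetic imager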
HEK293 Ca cntr2 – counter-screen for MrgX1 activators: effect in parental HEK293 cells | shares compounds with MrgX1 antagonist | Fluo-4 calcium fluorescence (FDSS); hits give high values | fluorescence ratio F(max-min)/F0 at 10 µM | 4,000 compounds, 8.7% hits;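 active = calcium fluorescence ratio at least three times the spread of buffer wells, meaning a non-specific response in parental cells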
* = called active by the depositor; i = inactive; . = no result shown. Only some compounds are listed: those with a hit (about 3.5% of all), similar ones and a draw of the others.

SMILES | RGS4 block | MrgX1 PAM | MrgX1 agonist | RGS4 pot | MrgX1 antagonist | MrgX1 allo conf | HEK293 Ca flux | HEK293 Ca counter | HEK293 Ca cntr2
CCCCC#Cc1cncc(C(=O)N/N=C/c2cccc(OC)c2)c1 | i | i | i | i | i | . | . | . | .
NC1=NC[C@H](Cc2ccc(O)cc2)N1CCCCC1CCCCC1 | i | 9.3* | i | i | i | i | i | i | i
Cc1cc(-n2c(C)cc(C(=O)CCl)c2C)no1 | i | 10* | i | i | i | i | i | i | i
CC(SCc1ccccc1)C(=O)Nc1ccccc1Br (stereo not given) | i | 6.5* | i | i | i | i | i | i | i
O=C(CCc1ccccc1)N1CCN(c2ccc(F)cc2)CC1 | i | 8.9* | i | i | i | i | i | i | i
C=CCc1c(C)nc(SC)nc1Nc1ccc(C(=O)O)cc1 | i | i | i | i | i | . | . | . | .
Cc1cc(C)n(-c2ccc(C(=O)NC3CCCCC3)cc2)n1 | i | 9.8* | i | i | i | i | i | i | i
O=C1/C(=C\c2ccco2)SC(=S)N1Cc1ccccc1 | i | i | i | i | i | . | . | . | .
COc1ccc(-c2nn(-c3ccccc3)cc2C(=O)NC2CCCCC2C)cc1 (stereo not given) | i | i | i | i | i | . | . | . | .
Cc1nnc(SCC(=O)c2cc(C)n(-c3ccc4c(c3)OCO4)c2C)s1 | i | 16* | i | i | i | i | i | i | i
CN(C)S(=O)(=O)c1ccc(Cl)c(NC(=O)COC(=O)CN2C(=O)C3CCCCC3C2=O)c1 (stereo not given) | i | 9* | i | i | i | i | i | i | i
Cc1cc2c3c(c1)C(C)CC(C)(C)N3C(=O)C2=O (stereo not given) | i | i | i | i | i | . | . | . | .
Cc1c(O)c(CN2CCCC2)cc2c1oc(=O)c1ccccc12 | i | i | i | i | i | . | . | . | .
Cc1nc(-c2cccc(NC(=O)C3CCCCC3)c2)cs1 | i | 17* | i | i | i | i | i | i | i
Cc1cc(F)ccc1NC(=O)c1cnccn1 | i | 11* | i | i | i | i | i | i | i
CCSc1nc2c(c(-c3ccc(C)o3)c1C#N)CCCC2 | i | i | i | i | i | . | . | . | .
Cc1sc2ncn(C(C)C(=O)OC3CCCCC3)c(=O)c2c1C (stereo not given) | i | 9.2* | i | i | i | i | i | i | i
CC1Cc2ccccc2N1C(=O)CN1CCCCC1 (stereo not given) | i | i | i | i | i | . | . | . | .
CSC1=NSC2=NC(=O)/C(=C\c3cccs3)C(=N)N12 | i | 27* | i | i | i | 15%* | i | i | i
COc1ccccc1NC(=S)N(Cc1ccccc1)Cc1ccccn1 | i | 6.6* | i | i | i | i | i | i | i
c1ccc(Cn2nnc3ccccc32)cc1 | i | i | i | i | i | . | . | . | .
CC[C@H](C)[C@H](NC(=O)c1ccccc1)C(=O)Nc1ccc(S(=O)(=O)Nc2cc(C)nc(C)n2)cc1 | i | i | i | i | i | . | . | . | .
COC(=O)CCCC(=O)N1CCCC(CCC(=O)NCc2ccc(F)c(F)c2)C1 (stereo not given) | i | i | i | i | i | . | . | . | .

Screens (PubChem)
